For six compounds, Kd, Drug degradation and inhibition results are on record in ChEMBL document CHEMBL2169831 (J Med Chem, 2011).

Data set [1] is described as follows: Binding affinity to Xenopus laevis oocyte CNGA1/CNGB1 assessed as inhibition of 2 mM cGMP-induced currents at +50 mV potential at 5 uM by patch-clamp method. The note with it: read-out: Kd(app). The method, boiled down: (§1)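 Rod CNGA1 plus CNGB1 cRNA (2:1; 33 ng plus 67 ng) co-injected into stage IV–V Xenopus oocytes, held at 16–18 °C. Inside-out excised patches recorded 3–7 days after injection. Channels were maximally activated with 2 mM cGMP, and compound was added. Steps ran from 0 to −50 and +50 mV. Currents with no cGMP were subtracted, and KD was fitted to a single-site block equation (mean ± SD).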
Background: The patch-clamp technique gives a direct electrical read-out from membranes.

Data set [2] can be described thus: Drug degradation in 0.1 M phosphate buffer at pH 7.4 assessed as human butyrylcholinestase-mediated compound hydrolysis rate at 50 uM during first 1 min by spectrophotometric analysis. The note with it: pH 7.4, 1 min.
Data set [3] is described as follows: Binding affinity to Xenopus laevis oocyte CNGA1/CNGB1 assessed as inhibition of 2 mM cGMP-induced currents at -50 mV potential at 5 uM by patch-clamp method. The note with it: read-out: Kd(app). The procedure, abridged: as §1
Data set [4] is filed under the species Xenopus laevis. Kind of data set: Inhibition of Xenopus laevis oocyte CNGA1/CNGB1 assessed as inhibition of cGMP-induced currents at +50 mV potential at 1 uM by patch-clamp method in presence of 50 uM cGMP. The method, boiled down: (§2)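 Heteromeric rod CNG channels from oocytes co-injected with CNGA1 and CNGB1 cRNA (33 ng:67 ng, 2:1), held at 16–18 °C and recorded 3–7 days later. Excised inside-out patches were stepped from 0 to −50 to +50 mV with sub-saturating cGMP (50 or 100 µM), with or without blocker. Currents without cGMP were subtracted and filtered at 300 Hz. Block was read at +50 mV.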

The species entered for data set [5] is Xenopus laevis. Nature of the data set: Inhibition of Xenopus laevis oocyte CNGA1/CNGB1 assessed as inhibition of currents at +50 mV potential at 2 uM by patch-clamp method in presence of 50 uM cGMP. The procedure, abridged:
as §2

The species entered for data set [6] is Xenopus laevis. Nature of the data set: Inhibition of Xenopus laevis oocyte CNGA1/CNGB1 assessed as inhibition of cGMP-induced currents at +50 mV potential at 1 uM by patch-clamp method in presence of 100 uM cGMP. The procedure, abridged: as §2
For data set [7], the species on record is Xenopus laevis. Kind of data set: Inhibition of Xenopus laevis oocyte CNGA1/CNGB1 assessed as inhibition of currents at +50 mV potential at 2 uM by patch-clamp method in presence of 100 uM cGMP. The procedure, abridged: as §2

Calls of active or inactive are those of the source. The rule behind the calls is not given here.

For `CCCCNc1ccc(C(=O)NCCN(C)C)cc1`, the Kd came out at 4400 nM in data set [1] and 28600 nM in data set [3]. In addition, in data set [2], the Drug degradation turned out to be 8.4 nmol/min/mg.
In the case of `CCCCCCCCNc1ccc(C(=S)NCCN(C)C)cc1`, the figures for the Kd in data set [1] and in data set [3] were 700 nM and 1800 nM, respectively.
Consider `CCCCCCCCNc1ccc(C(=O)OCCN(C)C)cc1`, for which the results for the Kd in data set [1] and in data set [3] were 1000 nM and 2400 nM, respectively. The inhibition entry in the data set listed under Xenopus laevis [4], in the data set filed under Xenopus laevis [5], in the data set listed under Xenopus laevis [6] and in the data set listed under Xenopus laevis [7] was “Active” in each case. The Drug degradation in data set [2] is on record as 213 nmol/min/mg.
For the compound `CCCCNc1ccc(C(=S)NCCN(C)C)cc1`, the Kd in data set [1] was 600 nM; in data set [3] it was 3900 nM.
With `CCCCNc1ccc(C(=O)OCCN(C)C)cc1` [TETRACAINE], the inhibition result in the data set filed under Xenopus laevis [4], in the data set filed under Xenopus laevis [5], in the data set filed under Xenopus laevis [6] and in the data set filed under Xenopus laevis [7] was “Active” in each case. Further, in data set [2], the Drug degradation came out at 132 nmol/min/mg.
Regarding `CCCCCCCCNc1ccc(C(=O)NCCN(C)C)cc1`, in data set [2], the Drug degradation is on record as 1.2 nmol/min/mg.
